Laboratory results from ChEMBL document CHEMBL3098105, “7,7'-Diazaindirubin--a small molecule inhibitor of casein kinase 2 in vitro and in cells” (Bioorg Med Chem, 2014).
Active and inactive are the calls of the source. The calls are words filed in the database; no cut-off is given here.

Tests used:
[1] = target: Macrophage colony-stimulating factor 1 receptor (Homo sapiens) (UniProt P07333); assay: Inhibition of human Fms assessed as residual activity at 1 uM relative to control
[2] = target: Tyrosine-protein kinase Yes (Homo sapiens) (UniProt P07947); assay: Inhibition of human Yes assessed as residual activity at 1 uM relative to control
[3] = target: Ribosomal protein S6 kinase alpha-3 (Homo sapiens) (UniProt P51812); assay: Inhibition of human Rsk2 assessed as residual activity at 1 uM relative to control
[4] = target: RAC-gamma serine/threonine-protein kinase (Homo sapiens) (UniProt Q9Y243); assay: Inhibition of human PKBgamma assessed as residual activity at 1 uM relative to control
[5] = target: Angiopoietin-1 receptor (Homo sapiens) (UniProt Q02763); assay: Inhibition of human Tie2 assessed as residual activity at 1 uM relative to control
[6] = target: Epidermal growth factor receptor (Homo sapiens) (UniProt P00533); assay: Inhibition of human EGFR assessed as residual activity at 1 uM relative to control
[7] = target: Tyrosine-protein kinase Fgr (Homo sapiens) (UniProt P09769); assay: Inhibition of human Fgr assessed as residual activity at 1 uM relative to control
[8] = target: Cyclin-dependent kinase 2/cyclin E1 (Homo sapiens) (UniProt P24864+P24941); assay: Inhibition of human CDK2/cyclinE assessed as residual activity at 1 uM relative to control; type: protein-complex assay
[9] = target: Myotonin-protein kinase (Homo sapiens) (UniProt Q09013); assay: Inhibition of human DMPK assessed as residual activity at 1 uM relative to control
[10] = target: Death-associated protein kinase 1 (Homo sapiens) (UniProt P53355); assay: Inhibition of human DAPK1 assessed as residual activity at 1 uM relative to control
[11] = target: Serine/threonine-protein kinase pim-2 (Homo sapiens) (UniProt Q9P1W9); assay: Inhibition of human Pim-2 assessed as residual activity at 1 uM relative to control
[12] = target: Dual specificity mitogen-activated protein kinase kinase 7 (Homo sapiens) (UniProt O14733); assay: Inhibition of human MKK7beta assessed as residual activity at 1 uM relative to control
SK-OV-3 = assay: Antiproliferative activity against human SKOV3 cells after 3 days by sulforhodamine B assay; type: functional; conditions: SK-OV-3, 72 h
In short: (§1)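 Tested in the NCI 60 cell line panel. GI50 is the concentration giving 50% inhibition of cell growth, and values are the mean of two series of tests.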

[13] = target: Mitogen-activated protein kinase 14 (Homo sapiens) (UniProt Q16539); assay: Inhibition of human SAPK2alpha assessed as residual activity at 1 uM relative to control
SF-268 = assay: Antiproliferative activity against human SF268 cells after 3 days by sulforhodamine B assay; type: functional; conditions: SF-268, 72 h; in short: as §1
MCF7 [14] = assay: Induction of late stage apoptosis in human MCF7 cells expressing CK2 at 0.25 to 4 uM after 24 hrs using propidium iodide/annexin V staining by FACS analysis; type: functional, cell-based
In short: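 MCF7 cells were then treated for 24 h, stained with FITC-annexin V in HEPES pH 7.4 binding buffer with 1.8 mM CaCl2 (15 min, dark, room temperature), then with PI (10 min), and analysed by FACS.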

SNB-75 = assay: Antiproliferative activity against human SNB75 cells after 3 days by sulforhodamine B assay; type: functional; conditions: SNB-75, 72 h
[15] = target: Serine/threonine-protein kinase DCLK2 (Homo sapiens) (UniProt Q8N568); assay: Inhibition of human DCAMKL2 assessed as residual activity at 1 uM relative to control
[16] = target: Tyrosine-protein kinase ABL1 (Homo sapiens) (UniProt P00519); assay: Inhibition of ABL1 (unknown origin) assessed as residual activity at 1 uM relative to control
[17] = target: Tyrosine-protein kinase receptor UFO (Homo sapiens) (UniProt P30530); assay: Inhibition of human Axl assessed as residual activity at 1 uM relative to control
[18] = target: Casein kinase II subunit alpha' (Homo sapiens) (UniProt P19784); assay: Inhibition of human CK2a2 assessed as residual activity at 1 uM relative to control
MCF7 [19] = assay: Cell cycle arrest in human MCF7 cells assessed as accumulation at S phase at 0.25 uM after 24 hrs using propidium iodide staining by FACS analysis (reference value: 18.59%); type: functional
[20] = target: RAF proto-oncogene serine/threonine-protein kinase (Homo sapiens) (UniProt P04049); assay: Inhibition of RAF1 (unknown origin) assessed as residual activity at 10 uM relative to control
[21] = target: Serine/threonine-protein kinase mTOR (Homo sapiens) (UniProt P42345); assay: Inhibition of human mTOR assessed as residual activity at 1 uM relative to control
[22] = target: Death-associated protein kinase 2 (Homo sapiens) (UniProt Q9UIK4); assay: Inhibition of human DAPK2 assessed as residual activity at 1 uM relative to control
[23] = target: Tyrosine-protein kinase Mer (Homo sapiens) (UniProt Q12866); assay: Inhibition of human Mer assessed as residual activity at 1 uM relative to control
[24] = target: Interleukin-1 receptor-associated kinase 1 (Homo sapiens) (UniProt P51617); assay: Inhibition of human IRAK1 assessed as residual activity at 1 uM relative to control
[25] = target: Ribosomal protein S6 kinase beta-1 (Homo sapiens) (UniProt P23443); assay: Inhibition of human p70S6K assessed as residual activity at 1 uM relative to control
[26] = target: Serine/threonine-protein kinase WNK2 (Homo sapiens) (UniProt Q9Y3S1); assay: Inhibition of human WNK2 assessed as residual activity at 1 uM relative to control
[27] = target: RAF proto-oncogene serine/threonine-protein kinase (Homo sapiens) (UniProt P04049); assay: Inhibition of human c-RAF assessed as residual activity at 1 uM relative to control

RAF proto-oncogene serine/threonine-protein kinase (Homo sapiens), sequence (P04049 whole entry): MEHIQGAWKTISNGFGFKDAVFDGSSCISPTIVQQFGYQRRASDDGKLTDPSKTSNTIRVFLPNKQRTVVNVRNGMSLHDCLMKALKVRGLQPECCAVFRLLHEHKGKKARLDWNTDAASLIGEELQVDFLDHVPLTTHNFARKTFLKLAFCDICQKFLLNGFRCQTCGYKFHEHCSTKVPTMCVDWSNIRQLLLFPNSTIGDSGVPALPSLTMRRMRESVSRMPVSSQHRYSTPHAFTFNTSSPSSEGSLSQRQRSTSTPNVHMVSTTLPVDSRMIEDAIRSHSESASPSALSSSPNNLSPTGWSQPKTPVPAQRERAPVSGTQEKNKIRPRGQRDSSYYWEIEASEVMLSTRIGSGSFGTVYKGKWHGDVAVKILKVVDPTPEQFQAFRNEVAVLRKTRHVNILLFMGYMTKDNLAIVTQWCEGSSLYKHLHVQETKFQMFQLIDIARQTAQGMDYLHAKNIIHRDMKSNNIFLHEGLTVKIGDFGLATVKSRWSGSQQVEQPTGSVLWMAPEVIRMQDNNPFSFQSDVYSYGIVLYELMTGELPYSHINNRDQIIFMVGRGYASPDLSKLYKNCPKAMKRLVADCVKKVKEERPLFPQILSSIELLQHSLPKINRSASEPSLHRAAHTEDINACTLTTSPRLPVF
Myotonin-protein kinase (Homo sapiens), sequence (Q09013 whole entry): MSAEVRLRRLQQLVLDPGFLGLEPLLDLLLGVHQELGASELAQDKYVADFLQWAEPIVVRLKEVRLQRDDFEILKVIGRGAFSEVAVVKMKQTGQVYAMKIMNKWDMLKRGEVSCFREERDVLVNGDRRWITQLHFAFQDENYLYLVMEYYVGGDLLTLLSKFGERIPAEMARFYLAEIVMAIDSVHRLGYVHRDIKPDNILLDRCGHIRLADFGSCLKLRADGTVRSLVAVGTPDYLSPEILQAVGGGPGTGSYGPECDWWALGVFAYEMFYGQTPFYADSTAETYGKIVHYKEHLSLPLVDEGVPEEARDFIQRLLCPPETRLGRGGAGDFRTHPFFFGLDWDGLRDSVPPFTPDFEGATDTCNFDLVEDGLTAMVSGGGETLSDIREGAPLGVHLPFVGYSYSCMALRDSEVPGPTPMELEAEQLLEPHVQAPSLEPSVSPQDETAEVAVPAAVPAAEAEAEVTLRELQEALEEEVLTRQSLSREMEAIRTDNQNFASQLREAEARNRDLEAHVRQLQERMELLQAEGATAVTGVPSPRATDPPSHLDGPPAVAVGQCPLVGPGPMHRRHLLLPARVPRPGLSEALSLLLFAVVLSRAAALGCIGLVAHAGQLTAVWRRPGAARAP
Death-associated protein kinase 1 (Homo sapiens), sequence (P53355 whole entry, looked up): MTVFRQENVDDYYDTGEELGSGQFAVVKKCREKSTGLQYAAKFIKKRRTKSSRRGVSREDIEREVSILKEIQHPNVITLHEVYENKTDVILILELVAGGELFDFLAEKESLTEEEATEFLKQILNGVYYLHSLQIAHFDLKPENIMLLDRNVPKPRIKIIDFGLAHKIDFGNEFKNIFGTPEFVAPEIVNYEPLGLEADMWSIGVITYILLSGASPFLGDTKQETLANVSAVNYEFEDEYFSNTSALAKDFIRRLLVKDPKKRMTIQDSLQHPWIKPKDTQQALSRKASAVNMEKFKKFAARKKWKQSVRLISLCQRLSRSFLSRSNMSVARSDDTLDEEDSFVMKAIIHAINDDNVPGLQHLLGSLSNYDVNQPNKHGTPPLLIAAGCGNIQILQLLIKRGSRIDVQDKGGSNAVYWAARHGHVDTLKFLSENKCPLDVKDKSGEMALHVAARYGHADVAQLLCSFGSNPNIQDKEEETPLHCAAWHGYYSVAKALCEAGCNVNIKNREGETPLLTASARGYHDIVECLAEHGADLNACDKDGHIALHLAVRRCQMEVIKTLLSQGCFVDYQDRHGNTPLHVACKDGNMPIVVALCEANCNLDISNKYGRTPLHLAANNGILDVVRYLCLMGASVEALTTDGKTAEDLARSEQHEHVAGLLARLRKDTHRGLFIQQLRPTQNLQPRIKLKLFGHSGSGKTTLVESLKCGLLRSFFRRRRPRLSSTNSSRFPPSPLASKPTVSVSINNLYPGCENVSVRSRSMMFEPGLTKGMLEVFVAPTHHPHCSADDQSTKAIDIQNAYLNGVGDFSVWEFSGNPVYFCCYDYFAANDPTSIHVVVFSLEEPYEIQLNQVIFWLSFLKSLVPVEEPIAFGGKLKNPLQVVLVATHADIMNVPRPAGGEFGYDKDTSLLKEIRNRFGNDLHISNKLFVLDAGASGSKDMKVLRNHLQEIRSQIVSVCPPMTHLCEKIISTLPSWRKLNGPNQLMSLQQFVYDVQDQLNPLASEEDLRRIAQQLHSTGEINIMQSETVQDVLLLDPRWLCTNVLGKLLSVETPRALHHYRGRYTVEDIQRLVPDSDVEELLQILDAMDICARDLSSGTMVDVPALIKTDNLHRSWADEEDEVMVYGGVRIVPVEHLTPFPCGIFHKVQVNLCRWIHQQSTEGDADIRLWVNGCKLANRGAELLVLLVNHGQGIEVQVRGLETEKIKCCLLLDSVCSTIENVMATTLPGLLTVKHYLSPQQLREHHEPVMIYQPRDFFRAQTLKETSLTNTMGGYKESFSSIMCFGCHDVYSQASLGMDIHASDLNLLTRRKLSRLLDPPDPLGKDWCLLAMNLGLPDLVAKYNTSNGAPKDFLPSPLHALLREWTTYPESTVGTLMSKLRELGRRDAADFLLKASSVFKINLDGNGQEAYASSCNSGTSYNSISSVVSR
Mitogen-activated protein kinase 14 (Homo sapiens), sequence (Q16539 whole entry): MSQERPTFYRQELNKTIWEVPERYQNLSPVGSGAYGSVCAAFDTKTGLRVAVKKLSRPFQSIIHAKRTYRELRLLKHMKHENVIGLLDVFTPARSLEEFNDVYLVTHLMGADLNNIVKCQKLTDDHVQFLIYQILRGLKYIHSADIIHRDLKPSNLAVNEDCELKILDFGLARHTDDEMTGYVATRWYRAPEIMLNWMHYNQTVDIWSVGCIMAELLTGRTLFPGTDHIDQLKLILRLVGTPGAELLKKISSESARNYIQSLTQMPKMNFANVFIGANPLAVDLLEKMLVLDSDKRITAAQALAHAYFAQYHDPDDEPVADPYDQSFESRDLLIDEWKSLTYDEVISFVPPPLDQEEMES
Dual specificity mitogen-activated protein kinase kinase 7 (Homo sapiens), sequence (O14733 whole entry): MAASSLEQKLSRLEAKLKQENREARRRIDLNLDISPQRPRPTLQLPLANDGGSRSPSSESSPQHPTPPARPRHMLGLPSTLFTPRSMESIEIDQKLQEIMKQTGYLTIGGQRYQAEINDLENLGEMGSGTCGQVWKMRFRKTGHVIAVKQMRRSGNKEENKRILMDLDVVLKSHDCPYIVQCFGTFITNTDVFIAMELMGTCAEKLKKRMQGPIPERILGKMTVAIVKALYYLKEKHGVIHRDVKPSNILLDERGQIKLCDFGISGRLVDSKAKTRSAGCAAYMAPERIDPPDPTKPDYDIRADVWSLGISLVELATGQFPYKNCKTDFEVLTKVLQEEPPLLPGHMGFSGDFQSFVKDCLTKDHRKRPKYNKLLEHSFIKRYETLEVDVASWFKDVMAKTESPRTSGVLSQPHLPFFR
Tyrosine-protein kinase ABL1 (Homo sapiens), sequence (P00519 whole entry): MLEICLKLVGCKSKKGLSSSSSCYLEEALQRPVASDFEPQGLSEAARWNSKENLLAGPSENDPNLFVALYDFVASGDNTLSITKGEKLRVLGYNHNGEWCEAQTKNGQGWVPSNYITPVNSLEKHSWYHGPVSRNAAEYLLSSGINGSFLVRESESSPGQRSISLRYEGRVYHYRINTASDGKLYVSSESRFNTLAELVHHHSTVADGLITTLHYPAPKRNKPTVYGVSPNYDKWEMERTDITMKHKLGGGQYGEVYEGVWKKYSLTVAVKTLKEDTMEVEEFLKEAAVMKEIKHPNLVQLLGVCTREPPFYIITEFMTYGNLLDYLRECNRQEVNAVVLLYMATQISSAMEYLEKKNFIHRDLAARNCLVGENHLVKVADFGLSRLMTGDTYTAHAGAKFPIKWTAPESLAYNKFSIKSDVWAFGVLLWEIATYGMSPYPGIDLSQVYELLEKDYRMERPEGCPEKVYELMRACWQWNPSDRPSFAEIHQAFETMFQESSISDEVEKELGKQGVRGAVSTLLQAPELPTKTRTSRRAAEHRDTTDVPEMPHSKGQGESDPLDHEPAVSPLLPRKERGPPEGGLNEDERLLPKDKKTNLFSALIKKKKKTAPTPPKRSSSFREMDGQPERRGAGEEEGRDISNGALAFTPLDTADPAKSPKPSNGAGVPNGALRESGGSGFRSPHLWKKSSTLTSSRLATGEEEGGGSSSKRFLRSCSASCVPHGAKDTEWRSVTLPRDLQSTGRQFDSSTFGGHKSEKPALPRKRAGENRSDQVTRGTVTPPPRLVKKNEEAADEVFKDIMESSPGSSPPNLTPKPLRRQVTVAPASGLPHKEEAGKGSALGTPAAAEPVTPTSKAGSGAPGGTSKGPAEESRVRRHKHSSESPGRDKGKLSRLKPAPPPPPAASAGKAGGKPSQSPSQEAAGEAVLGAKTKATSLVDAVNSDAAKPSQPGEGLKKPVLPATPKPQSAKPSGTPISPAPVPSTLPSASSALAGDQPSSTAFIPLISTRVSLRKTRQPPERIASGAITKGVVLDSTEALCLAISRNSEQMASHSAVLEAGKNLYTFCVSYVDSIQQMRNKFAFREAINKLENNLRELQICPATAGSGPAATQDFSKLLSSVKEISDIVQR
Serine/threonine-protein kinase pim-2 (Homo sapiens), sequence (Q9P1W9 whole entry, looked up): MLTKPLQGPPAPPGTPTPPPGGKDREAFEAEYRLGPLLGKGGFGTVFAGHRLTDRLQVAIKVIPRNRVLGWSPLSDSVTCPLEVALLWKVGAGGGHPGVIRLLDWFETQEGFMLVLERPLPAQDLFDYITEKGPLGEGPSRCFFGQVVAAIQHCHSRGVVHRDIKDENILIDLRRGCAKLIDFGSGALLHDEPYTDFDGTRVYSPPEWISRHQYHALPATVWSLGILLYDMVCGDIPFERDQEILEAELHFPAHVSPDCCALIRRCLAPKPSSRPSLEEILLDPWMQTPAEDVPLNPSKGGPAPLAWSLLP

- Activity [1]: 91%
- Activity [2]: 120%
- Activity [3]: 94%
- Activity [4]: 126%
- Activity [5]: 117%
- Activity [6]: 120%
- Activity [7]: 114%
- Activity [8]: 79%
- Activity [9]: 95%
- Activity [11]: 142%
- Activity [12]: 103%
- GI50 (SK-OV-3): 3950 nM
- Activity [13]: 111%
- Activity [15]: 100%
- Activity [16]: 96%
- Activity [17]: 92%
- Activity [18]: 28%
- Activity [20]: 86%
- Activity [21]: 99%
- Activity [23]: 95%
- Activity [24]: 89%
- Activity [25]: 133%
- Activity [26]: 102%
- Activity [27]: 73%
Compound: O=C1Nc2ncccc2/C1=C1/Nc2ncccc2C1=O
- Activity [10]: 94%
- GI50 (SF-268): 1620 nM
- Activity (MCF7 [14]): Active
- GI50 (SNB-75): 1580 nM
- Activity (MCF7 [19]): 18.57%
- Activity [22]: 114%
